Assay results as given in ChEMBL document CHEMBL4837261, “Optimization of TopoIV Potency, ADMET Properties, and hERG Inhibition of 5-Amino-1,3-dioxane-Linked Novel Bacterial Topoisomerase Inhibitors: Identification of a Lead with In Vivo Efficacy against MRSA” (J Med Chem, 2021).
≈ marks a conversion by molar mass, not a printed value.

Columns and labels:
Staphylococcus aureus [1] = test: Antibacterial activity against methicillin-resistant Staphylococcus aureus ATCC 33591 infected in iv dosed CD1 mouse model of septicemia assessed as mouse survival at 25 to 50 mg/kg, iv administered 0.5 to 3.5 hrs post injection measured for 7 days relative to control; type: functional; conditions: dose 25-50 mg/kg; time 7 day
CYP2B6 = CYP2B6 (Homo sapiens, UniProt P20813); test: Inhibition of CYP2B6 (unknown origin) at 10 uM relative to control; type: ADME
[2] = Half life in ICR (CD-1) mouse at 10 mg/kg, iv measured up to 1440 mins by LC-MS/MS analysis; type: ADME, organism-based; conditions: in vivo
Outline: (§1)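 Male ICR (CD-1) mice, 22 ± 2 g, given the free base in DMSO/Solutol HS-15/0.9% NaCl (5/5/90, v/v/v), IV at 10 mg/kg or PO at 50 mg/kg; 24 mice per route, three per timepoint. Plasma was taken by cardiac puncture at 3–1440 min (IV) or 10–1440 min (PO), measured by LC-MS/MS, and parameters were derived by noncompartmental analysis.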

[3] = AUClast in ICR (CD-1) mouse at 10 mg/kg, iv measured up to 1440 mins by LC-MS/MS analysis; type: ADME, organism-based; set-up: route intravenous, dose 10 mg/kg, time <=1440; conditions: in vivo; outline: as §1
CYP2C8 = CYP2C8 (Homo sapiens, UniProt P10632); test: Inhibition of CYP2C8 (unknown origin) at 10 uM relative to control; type: ADME
Staphylococcus aureus [4] = test: Antibacterial activity against methicillin-resistant Staphylococcus aureus ATCC 33591 infected in iv dosed CD1 mouse model of septicemia assessed as mouse survival at 1 to 10 mg/kg, iv administered 0.5 to 3.5 hrs post injection measured for 7 days relative to control; type: functional; conditions: dose 1-10 mg/kg, time 7 day
Outline: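 Female CD-1 mice (18–20 g), in groups of six, were infected IP with 1.3 × 10^8 CFU MRSA ATCC 33591 suspended in 8% hog gastric mucin (pH 7.5). Compound was given as the methanesulfonate salt in 5% DMSO/water for injection, by IV tail vein at 0.5, 1.5, 2.5 and 3.5 h post infection. Dose levels were 1, 5, 10, 25 and 50 mg/kg/dose. Survival was followed for 7 days against untreated infection controls.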

[5] = Permeability of the compound from apical to basolateral side in human Caco-2 cells; type: ADME, cell-based; conditions: read-out: permeability
[6] = molecular target: DNA gyrase (Staphylococcus aureus) (UniProt P0A0K8+P20831); test: Inhibition of Staphylococcus aureus DNA Gyrase assessed as reduction in supercoiling pBR322 DNA by measuring induction of double strand breaks by ethidium bromide staining based agarose gel electrophoresis; type: protein-complex assay; conditions: dose 1-100 µM
Outline: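 Gyrase-mediated cleavage of negatively supercoiled pBR322 ran for 30 min at 37 °C with compound at 0.5–200 μM. Single- and double-strand break products were quantified from gel lane fluorescence, corrected for differential emission of supercoiled versus linear DNA.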

Cytochrome P450 2C19 = Cytochrome P450 2C19 (Homo sapiens, UniProt P33261); test: Inhibition of CYP2C19 (unknown origin); type: ADME
Staphylococcus aureus [7] = test: Antibacterial activity against Staphylococcus aureus harbouring GyrA D83N mutant by CLSI method; type: functional
Cav1.2 = Cav1.2 (Homo sapiens, UniProt Q13936); test: Inhibition of recombinant human Cav1.2 expressed in human HEK293 cells at 100 uM measured at peak current by automated Qpatch clamp assay relative to control; type: ADME, cell-based; conditions: HEK293 cells expressing recombinant human Cav1.2
Pseudomonas aeruginosa = test: Antibacterial activity against Pseudomonas aeruginosa isolates by CLSI method; type: functional
HepG2 = test: Cytotoxicity against human HepG2 cells; type: cell-based
Outline: (§2)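 THP-1, HepG2 and HeLa cells were exposed to compound from 128 to 0.0625 μg/mL. IC50 was obtained by nonlinear regression of the inhibition curves.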

CYP1A2 = CYP1A2 (Homo sapiens, UniProt P05177); test: Inhibition of CYP1A2 (unknown origin) at 10 uM relative to control; type: ADME
Enterobacter cloacae = test: Antibacterial activity against Enterobacter cloacae isolates by CLSI method; type: functional
[8] = molecular target: Acetylcholinesterase (Homo sapiens) (UniProt P22303); test: Inhibition of human recombinant acetylcholinesterase receptor expressed in HEK293 cells at 100 uM by spectrophotometry; type: cell-based
Cytochrome P450 2D6 = Cytochrome P450 2D6 (Homo sapiens, UniProt P10635); test: Inhibition of CYP2D6 (unknown origin); type: ADME
Kv4.3 (KCND3) [9] = molecular target: T1, Kv4.3 (KCND3) (Homo sapiens, UniProt Q9UK17); test: Inhibition of recombinant human Kv4.3 expressed in human HEK293 cells at 100 uM measured at end current by automated Qpatch clamp assay relative to control; type: ADME, cell-based; conditions: HEK293 cells expressing recombinant human Kv4.3
KCNQ1 = KCNQ1 (Homo sapiens, UniProt P51787); test: Inhibition of recombinant human KCNQ1 expressed in CHO-K1 cells at 100 uM by automated Qpatch clamp assay relative to control; type: ADME, cell-based; conditions: CHO-K1 cells expressing recombinant human KCNQ1
Staphylococcus aureus [10] = test: Antibacterial activity against cystic fibrosis isolate Staphylococcus aureus by CLSI method; type: functional
[11] = Clearance in ICR (CD-1) mouse at 10 mg/kg, iv measured up to 1440 mins by LC-MS/MS analysis; type: ADME, organism-based; conditions: in vivo; outline: as §1
Staphylococcus aureus [12] = test: Antibacterial activity against methicillin-resistant Staphylococcus aureus USA300 by CLSI method; type: functional
Kv4.3 (KCND3) [13] = molecular target: T1, Kv4.3 (KCND3); test: Inhibition of recombinant human Kv4.3 expressed in human HEK293 cells at 100 uM measured at peak current by automated Qpatch clamp assay relative to control; type: ADME, cell-based; conditions: HEK293 cells expressing recombinant human Kv4.3
Cytochrome P450 2C9 = Cytochrome P450 2C9 (Homo sapiens, UniProt P11712); test: Inhibition of CYP2C9 (unknown origin); type: ADME
[14] = Kinetic solubility of the compound at pH 7.4 buffer; type: physicochemical; conditions: read-out: Kinetic_solubility
Outline: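 Kinetic aqueous solubility was measured in buffer at pH 7.4.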

HeLa = test: Cytotoxicity against human HeLa cells; type: cell-based; outline: as §2
[15] = Oral bioavailability in ICR (CD-1) mouse at 50 mg/kg measured up to 1440 mins by LC-MS/MS analysis; type: ADME, organism-based; conditions: in vivo
Outline: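 Male ICR (CD-1) mice, 22 ± 2 g, given free base in DMSO/Solutol HS-15/0.9% NaCl (5/5/90) at 50 mg/kg PO or 10 mg/kg IV. Three mice per timepoint, 8 timepoints. Plasma taken by cardiac puncture at 10–1440 min (PO) or 3–1440 min (IV). Measured by LC-MS/MS, with parameters from noncompartmental analysis.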

T1 sequence (Q9UK17 whole entry): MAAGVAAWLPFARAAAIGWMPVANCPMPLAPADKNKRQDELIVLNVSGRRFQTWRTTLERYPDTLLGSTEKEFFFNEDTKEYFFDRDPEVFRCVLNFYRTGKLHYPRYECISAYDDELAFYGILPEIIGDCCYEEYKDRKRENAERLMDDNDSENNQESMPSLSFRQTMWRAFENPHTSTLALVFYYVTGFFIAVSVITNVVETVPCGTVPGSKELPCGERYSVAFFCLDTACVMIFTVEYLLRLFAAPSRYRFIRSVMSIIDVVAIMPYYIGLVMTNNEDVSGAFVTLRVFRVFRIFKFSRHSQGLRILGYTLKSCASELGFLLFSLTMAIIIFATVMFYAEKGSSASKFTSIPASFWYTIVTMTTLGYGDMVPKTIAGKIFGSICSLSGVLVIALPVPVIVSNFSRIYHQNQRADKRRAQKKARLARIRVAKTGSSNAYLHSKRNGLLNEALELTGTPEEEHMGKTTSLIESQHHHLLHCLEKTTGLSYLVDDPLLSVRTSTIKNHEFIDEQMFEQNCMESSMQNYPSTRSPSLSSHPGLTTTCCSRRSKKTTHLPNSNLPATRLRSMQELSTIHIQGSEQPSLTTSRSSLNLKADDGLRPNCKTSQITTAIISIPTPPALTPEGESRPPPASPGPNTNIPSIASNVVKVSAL
CYP1A2, sequence (P05177 whole entry): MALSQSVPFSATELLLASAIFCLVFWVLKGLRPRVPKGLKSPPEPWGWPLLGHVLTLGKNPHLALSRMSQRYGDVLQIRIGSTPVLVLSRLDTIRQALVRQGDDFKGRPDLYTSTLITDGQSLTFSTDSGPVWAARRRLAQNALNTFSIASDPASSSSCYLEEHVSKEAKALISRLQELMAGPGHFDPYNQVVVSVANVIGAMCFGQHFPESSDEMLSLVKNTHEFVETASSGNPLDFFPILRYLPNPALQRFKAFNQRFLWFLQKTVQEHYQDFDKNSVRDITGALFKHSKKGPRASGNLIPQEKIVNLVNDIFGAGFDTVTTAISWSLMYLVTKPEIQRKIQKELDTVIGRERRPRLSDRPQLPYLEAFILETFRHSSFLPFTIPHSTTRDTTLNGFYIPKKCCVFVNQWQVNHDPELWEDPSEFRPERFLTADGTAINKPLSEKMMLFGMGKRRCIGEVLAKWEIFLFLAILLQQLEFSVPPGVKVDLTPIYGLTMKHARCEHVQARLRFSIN
Cytochrome P450 2D6, sequence (P10635 whole entry): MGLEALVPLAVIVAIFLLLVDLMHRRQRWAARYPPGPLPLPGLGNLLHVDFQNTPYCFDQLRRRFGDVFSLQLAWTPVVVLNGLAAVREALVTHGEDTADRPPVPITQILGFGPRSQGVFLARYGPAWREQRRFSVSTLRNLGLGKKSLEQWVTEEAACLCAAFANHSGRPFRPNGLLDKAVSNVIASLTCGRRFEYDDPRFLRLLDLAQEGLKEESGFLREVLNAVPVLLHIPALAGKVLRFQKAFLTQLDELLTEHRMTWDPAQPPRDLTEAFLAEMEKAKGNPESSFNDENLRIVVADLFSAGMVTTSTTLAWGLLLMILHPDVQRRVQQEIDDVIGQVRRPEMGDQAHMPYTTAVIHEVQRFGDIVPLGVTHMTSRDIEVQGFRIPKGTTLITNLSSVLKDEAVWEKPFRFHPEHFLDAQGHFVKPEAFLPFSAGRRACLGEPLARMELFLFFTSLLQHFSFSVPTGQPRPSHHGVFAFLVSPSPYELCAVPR
Cav1.2, sequence (Q13936 whole entry): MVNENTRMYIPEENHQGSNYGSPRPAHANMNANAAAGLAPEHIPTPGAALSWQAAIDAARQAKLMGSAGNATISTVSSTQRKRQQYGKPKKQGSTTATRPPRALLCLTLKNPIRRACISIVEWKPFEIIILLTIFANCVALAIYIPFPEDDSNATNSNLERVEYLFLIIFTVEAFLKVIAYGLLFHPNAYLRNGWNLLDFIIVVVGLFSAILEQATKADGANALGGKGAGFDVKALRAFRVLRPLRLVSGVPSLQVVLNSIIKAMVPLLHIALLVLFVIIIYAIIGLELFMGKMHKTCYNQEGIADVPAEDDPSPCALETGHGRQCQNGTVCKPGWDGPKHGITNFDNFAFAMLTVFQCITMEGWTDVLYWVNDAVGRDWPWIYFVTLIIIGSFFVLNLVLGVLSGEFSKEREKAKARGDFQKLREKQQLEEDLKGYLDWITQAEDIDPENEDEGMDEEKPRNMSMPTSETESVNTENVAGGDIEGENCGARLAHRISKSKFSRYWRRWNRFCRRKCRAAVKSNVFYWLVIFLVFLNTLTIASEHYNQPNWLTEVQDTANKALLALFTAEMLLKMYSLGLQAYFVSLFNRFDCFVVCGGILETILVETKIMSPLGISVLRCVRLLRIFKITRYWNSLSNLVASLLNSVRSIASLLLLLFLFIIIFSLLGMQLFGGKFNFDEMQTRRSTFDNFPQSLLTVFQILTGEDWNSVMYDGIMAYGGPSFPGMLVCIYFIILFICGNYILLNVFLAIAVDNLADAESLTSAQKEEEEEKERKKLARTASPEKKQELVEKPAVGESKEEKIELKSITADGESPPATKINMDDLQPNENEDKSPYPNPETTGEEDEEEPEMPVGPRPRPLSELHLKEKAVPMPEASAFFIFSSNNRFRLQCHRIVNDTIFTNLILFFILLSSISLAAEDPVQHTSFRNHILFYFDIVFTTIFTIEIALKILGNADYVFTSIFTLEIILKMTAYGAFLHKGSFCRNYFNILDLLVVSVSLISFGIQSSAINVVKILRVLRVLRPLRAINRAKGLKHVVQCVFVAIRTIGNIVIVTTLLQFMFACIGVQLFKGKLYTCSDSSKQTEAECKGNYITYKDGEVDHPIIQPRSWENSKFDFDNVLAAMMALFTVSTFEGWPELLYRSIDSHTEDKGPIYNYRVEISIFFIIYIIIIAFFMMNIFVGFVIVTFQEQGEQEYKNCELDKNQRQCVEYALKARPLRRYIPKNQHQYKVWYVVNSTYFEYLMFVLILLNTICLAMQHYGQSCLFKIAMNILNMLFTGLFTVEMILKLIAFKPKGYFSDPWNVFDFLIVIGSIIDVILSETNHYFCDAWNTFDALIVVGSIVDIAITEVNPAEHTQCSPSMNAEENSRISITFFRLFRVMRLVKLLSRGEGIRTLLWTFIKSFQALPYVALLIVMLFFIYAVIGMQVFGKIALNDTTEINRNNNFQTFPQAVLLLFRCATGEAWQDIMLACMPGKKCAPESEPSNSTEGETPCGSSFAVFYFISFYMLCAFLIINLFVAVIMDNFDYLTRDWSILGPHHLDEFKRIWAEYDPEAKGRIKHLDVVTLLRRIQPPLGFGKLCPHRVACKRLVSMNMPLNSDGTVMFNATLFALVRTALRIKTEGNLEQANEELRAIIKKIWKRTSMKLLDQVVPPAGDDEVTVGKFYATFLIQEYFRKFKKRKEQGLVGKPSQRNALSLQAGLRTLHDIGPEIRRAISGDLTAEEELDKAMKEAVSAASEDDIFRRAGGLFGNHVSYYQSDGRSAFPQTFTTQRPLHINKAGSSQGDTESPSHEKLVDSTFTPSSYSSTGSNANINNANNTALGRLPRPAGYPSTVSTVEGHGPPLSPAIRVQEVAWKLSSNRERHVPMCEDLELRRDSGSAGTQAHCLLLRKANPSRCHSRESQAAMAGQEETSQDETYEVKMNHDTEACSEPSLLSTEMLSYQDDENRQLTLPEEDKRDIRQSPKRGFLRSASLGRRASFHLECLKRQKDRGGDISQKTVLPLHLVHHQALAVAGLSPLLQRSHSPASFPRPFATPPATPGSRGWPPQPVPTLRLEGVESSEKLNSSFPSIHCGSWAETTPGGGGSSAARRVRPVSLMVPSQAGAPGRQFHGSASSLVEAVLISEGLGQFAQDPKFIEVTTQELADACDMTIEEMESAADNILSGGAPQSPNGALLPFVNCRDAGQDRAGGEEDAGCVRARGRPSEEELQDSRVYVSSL
CYP2B6, sequence (P20813 whole entry): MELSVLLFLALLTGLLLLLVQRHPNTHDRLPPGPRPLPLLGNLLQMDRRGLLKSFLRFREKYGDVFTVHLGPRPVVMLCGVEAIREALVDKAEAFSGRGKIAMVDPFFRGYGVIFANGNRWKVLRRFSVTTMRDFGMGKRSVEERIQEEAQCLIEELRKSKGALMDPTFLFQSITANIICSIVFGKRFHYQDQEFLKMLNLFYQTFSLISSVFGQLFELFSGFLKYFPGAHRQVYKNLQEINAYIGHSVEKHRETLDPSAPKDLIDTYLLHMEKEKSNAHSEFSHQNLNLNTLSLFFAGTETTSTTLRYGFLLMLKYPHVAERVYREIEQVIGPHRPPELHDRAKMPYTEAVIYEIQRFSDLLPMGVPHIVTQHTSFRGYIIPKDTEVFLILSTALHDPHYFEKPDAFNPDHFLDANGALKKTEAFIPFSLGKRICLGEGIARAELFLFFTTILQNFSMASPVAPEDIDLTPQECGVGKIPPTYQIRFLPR
KCNQ1, sequence (P51787 whole entry): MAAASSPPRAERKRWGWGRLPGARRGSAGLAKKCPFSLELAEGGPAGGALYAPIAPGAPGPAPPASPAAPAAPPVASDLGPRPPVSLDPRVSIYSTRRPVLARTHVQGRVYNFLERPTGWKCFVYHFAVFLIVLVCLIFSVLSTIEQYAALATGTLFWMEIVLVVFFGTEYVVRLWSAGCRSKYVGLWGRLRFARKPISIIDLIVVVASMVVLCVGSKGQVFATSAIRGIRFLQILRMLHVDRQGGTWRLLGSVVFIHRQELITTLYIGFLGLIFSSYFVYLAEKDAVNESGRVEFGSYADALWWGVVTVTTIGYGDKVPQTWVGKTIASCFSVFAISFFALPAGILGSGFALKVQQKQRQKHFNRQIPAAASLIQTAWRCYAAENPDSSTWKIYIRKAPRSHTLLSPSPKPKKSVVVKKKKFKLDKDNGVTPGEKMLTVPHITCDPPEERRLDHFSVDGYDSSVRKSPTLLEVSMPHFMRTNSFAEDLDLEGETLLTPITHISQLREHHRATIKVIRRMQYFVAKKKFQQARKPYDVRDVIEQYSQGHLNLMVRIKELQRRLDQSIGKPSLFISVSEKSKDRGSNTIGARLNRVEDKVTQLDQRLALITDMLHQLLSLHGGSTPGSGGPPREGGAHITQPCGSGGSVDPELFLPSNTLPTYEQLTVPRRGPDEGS

Compound `COc1ccc2ncc(F)c(C[C@H](O)[C@H]3OC[C@H](NCc4cc5c(nn4)OCCS5)CO3)c2n1` has a Survival (Staphylococcus aureus [1]) of 100%, an inhibition at 10 µM (CYP2B6) of over 50% and a half-life [2] of 38 min. It also gave an AUC(0-t) at 24 h [3] of 2400 ng·h/mL, an inhibition at 10 µM (CYP2C8) of over 50% and a Survival (Staphylococcus aureus [4]) of over 50%. For the same compound, the Papp A→B [5] was 5.68 ×10⁻⁶ cm/s, the Activity [6] was “Dose-Dependent Effect” and the IC50 (Cytochrome P450 2C19) was over 10 µM. The MIC (Staphylococcus aureus [7]) was 4 µg/mL (≈ 8.17 µM), the inhibition at 100 µM (Cav1.2) was under 25% and the MIC50 (Pseudomonas aeruginosa) was over 64 µg/mL. The IC50 (HepG2) was over 125 µM, the inhibition at 10 µM (CYP1A2) was over 50% and the MIC50 (Enterobacter cloacae) was over 64 µg/mL. It also gave an inhibition [8] of over 45%, an IC50 (Cytochrome P450 2D6) of over 10 µM and an inhibition at 100 µM (Kv4.3 (KCND3) [9]) of under 25%. The inhibition at 100 µM (KCNQ1) was under 25%, the MIC (Staphylococcus aureus [10]) was 0.125 µg/mL (≈ 0.255 µM) and the clearance [11] was 69 mL/min/kg. For the same compound, the MIC (Staphylococcus aureus [12]) was 0.25 µg/mL (≈ 0.511 µM), the inhibition at 100 µM (Kv4.3 (KCND3) [13]) was under 25% and the IC50 (Cytochrome P450 2C9) was over 10 µM. The solubility kinetic [14] was 61.4 µM (≈ 30.1 µg/mL), the IC50 (HeLa) was over 125 µM and the bioavailability [15] was 49%.
